Assay results as given in ChEMBL document CHEMBL4765456, “Discovery of novel liver X receptor inverse agonists as lipogenesis inhibitors” (Eur J Med Chem, 2020).
The source made the active and inactive calls. The rule behind the calls is not given here.

How the values were obtained:
Type in all cases: cell-based
[1] = target: T1, Oxysterols receptor LXR-beta (Homo sapiens) (UniProt P55055); test: (§1) Inverse agonist activity at human LXRbeta transfected in human HEK293T cells co-transfected with pSG5 and pGL3/(DR-4)-c-fos-FF-luc/pCMV/Renilla-luc assessed as receptor transactivation incubated for 20 hrs by dual luciferase reporter gene assay
T1 sequence (whole entry): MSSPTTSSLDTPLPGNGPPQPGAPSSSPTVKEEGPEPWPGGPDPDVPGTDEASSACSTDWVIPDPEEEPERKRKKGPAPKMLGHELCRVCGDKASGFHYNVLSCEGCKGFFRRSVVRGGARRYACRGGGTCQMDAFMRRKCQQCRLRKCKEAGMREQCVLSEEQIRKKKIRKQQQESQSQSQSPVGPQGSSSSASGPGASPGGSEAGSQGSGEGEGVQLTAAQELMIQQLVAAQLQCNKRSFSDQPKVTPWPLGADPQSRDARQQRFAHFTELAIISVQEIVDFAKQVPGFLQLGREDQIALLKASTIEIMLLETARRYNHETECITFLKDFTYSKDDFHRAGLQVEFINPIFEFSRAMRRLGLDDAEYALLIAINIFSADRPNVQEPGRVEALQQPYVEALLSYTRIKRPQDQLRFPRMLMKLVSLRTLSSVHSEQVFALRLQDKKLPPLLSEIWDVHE

[2] = target: T2, Oxysterols receptor LXR-alpha (Homo sapiens) (UniProt Q13133); test: Agonist activity at human LXRalpha transfected in human HEK293T cells co-transfected with pSG5 and pGL3/(DR-4)-c-fos-FF-luc/pCMV/Renilla-luc assessed as receptor transactivation at 10 uM incubated for 20 hrs by dual luciferase reporter gene assay; settings: filed as agonist
T2 sequence (whole entry): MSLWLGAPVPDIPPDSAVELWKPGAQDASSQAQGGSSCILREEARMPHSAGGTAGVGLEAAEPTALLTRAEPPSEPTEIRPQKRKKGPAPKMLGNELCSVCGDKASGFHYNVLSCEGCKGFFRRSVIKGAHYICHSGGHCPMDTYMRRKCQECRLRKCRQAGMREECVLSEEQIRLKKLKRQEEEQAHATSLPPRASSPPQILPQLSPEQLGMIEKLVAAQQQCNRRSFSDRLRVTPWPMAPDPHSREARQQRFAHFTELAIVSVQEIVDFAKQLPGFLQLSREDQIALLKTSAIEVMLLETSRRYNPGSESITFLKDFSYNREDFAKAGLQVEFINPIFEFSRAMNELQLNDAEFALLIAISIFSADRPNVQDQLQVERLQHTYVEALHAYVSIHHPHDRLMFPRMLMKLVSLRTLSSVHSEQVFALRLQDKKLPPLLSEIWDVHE
Procedure, shortened: (§2)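 HEK293T cells seeded at 2 × 10^4 per well for 24 h, then transfected with pGL3/(DR-4)-c-fos-FF-luc, pCMV/Renilla-luc, pSG5/hRXRa and pSG5/hLXRa or pSG5/hLXRb. Compound added 5 h post-transfection and left 20 h. Firefly and Renilla luciferase read by dual-luciferase assay. Means ± SD from three independent experiments.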

[3] = target: T1, Oxysterols receptor LXR-beta (Homo sapiens); test: Agonist activity at human LXRbeta transfected in human HEK293T cells co-transfected with pSG5 and pGL3/(DR-4)-c-fos-FF-luc/pCMV/Renilla-luc assessed as receptor transactivation at 10 uM incubated for 20 hrs by dual luciferase reporter gene assay; settings: filed as agonist; procedure, shortened: as §2
[4] = system: HEK-293T; test: Cytotoxicity against human HEK293T cells assessed as reduction in cell viability upto 10 uM incubated for 48 hrs by MTT assay
Procedure, shortened: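 Cells kept in DMEM with 10% FBS and 1% penicillin/streptomycin at 37 °C, 5% CO2. HEK293T seeded at 5 × 10^3 per well for 24 h, then exposed to compound for 48 h. Viability read by MTT. Means ± SD of three independent experiments.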

[5] = system: 3T3-L1; test: Cytotoxicity against mouse 3T3-L1 cells assessed as reduction in cell viability at 10 uM incubated for 48 hrs by MTT assay; settings: 3t3-l1, 48 h
Procedure, shortened: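 Mouse 3T3-L1 cells in DMEM with 10% FBS, 1% penicillin/streptomycin, at 37 °C, 5% CO2. Plated at 2 × 10^3 per well for 24 h, then compound for 48 h. MTT read-out of viability. Means ± SD, three independent experiments.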

[6] = system: HepG2; test: Cytotoxicity against human HepG2 cells assessed as reduction in cell viability at 10 uM incubated for 48 hrs by MTT assay; settings: hepg2, 48 h
Procedure, shortened: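 HepG2 grown in DMEM with 10% FBS at 37 °C, 5% CO2. Seeded at 1 × 10^5 per well for 24 h, treated 48 h, viability by MTT assay. Means ± SD from three independent experiments.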

[7] = target: T3, Oxysterols receptor LXR-alpha (Homo sapiens, UniProt Q13133); test: Inverse agonist activity at human LXRalpha transfected in human HEK293T cells co-transfected with pSG5 and pGL3/(DR-4)-c-fos-FF-luc/pCMV/Renilla-luc assessed as receptor transactivation incubated for 20 hrs by dual luciferase reporter gene assay
T3 sequence (Q13133 whole entry): T2 sequence (whole entry)

[8] = target: T4, Oxysterols receptor LXR-beta (Homo sapiens, UniProt P55055); test: as §1
T4 sequence (P55055 whole entry): T1 sequence (whole entry)

Row | Activity [1] | Activity [2] | Activity [3] | Compound | other results
1 | inactive | Active | Active | CC(C)[C@@H]1N(C(=O)CC(C)(C)C)CC[C@@]12C(=O)N(c1cccc(-c3ccc(C(=O)N(C)C)c(Cl)c3)c1)c1ccccc12 | 
2 | inactive | Active | Active | COC(=O)c1ccc(N2C(=O)[C@@]3(CCN(C(=O)OC(C)(C)C)[C@H]3C(C)C)c3ccccc32)cc1S(C)(=O)=O | 
3 | inactive |  |  | CC(C)[C@@H]1N(C(=O)OC(C)(C)C)CC[C@@]12C(=O)N(CCCC#N)c1ccccc12 | 
4 | inactive | Active | Active | CC(C)[C@@H]1N(C(=O)C(C)(C)C)CC[C@@]12C(=O)N(c1cccc(-c3ccc(C(=O)N(C)C)c(Cl)c3)c1)c1ccccc12 | 
5 | inactive |  |  | COC(=O)c1ccc(N2C(=O)[C@@]3(CCN(C(=O)OC(C)(C)C)[C@H]3C(C)C)c3ccccc32)cc1 | 
6 | inactive |  |  | CC(C)[C@@H]1N(C(=O)OC(C)(C)C)CC[C@@]12C(=O)N(c1ccc(CO)cc1)c1ccccc12 | 
7 |  |  |  | CC(C)[C@H]1N(C(=O)OC(C)(C)C)CC[C@]12C(=O)N(c1cccc(-c3ccc(CO)c(S(C)(=O)=O)c3)c1)c1ccccc12 | Activity [4]: Non-Toxic; Activity [5]: Non-Toxic; Activity [6]: Non-Toxic
8 |  |  |  | CC(C)[C@@H]1N(C(=O)OC(C)(C)C)CC[C@@]12C(=O)N(c1cccc(-c3ccc(C(=O)O)c(S(C)(=O)=O)c3)c1)c1ccccc12 | IC50 [7]: Not Active
9 |  |  |  | CC(C)[C@@H]1N(C(=O)OC(C)(C)C)CC[C@@]12C(=O)N(c1cccc(-c3ccc(CO)cc3)c1)c1ccccc12 | IC50 [7]: Not Active
10 |  |  |  | CC(C)[C@@H]1N(C(=O)OC(C)(C)C)CC[C@@]12C(=O)N(c1cccc(-c3ccc4ccn(C)c4c3)c1)c1ccccc12 | IC50 [7]: Not Active; IC50 [8]: > 20 µM
11 | inactive |  |  | CC(C)[C@@H]1N(C(=O)OC(C)(C)C)CC[C@@]12C(=O)N(CCCCl)c1ccccc12 | 
12 | inactive |  |  | CC(C)[C@@H]1N(C(=O)OC(C)(C)C)CC[C@@]12C(=O)N(CCCC(=O)O)c1ccccc12 | 
13 | inactive | Active | Active | CC(C)[C@@H]1N(C(=O)OC(C)(C)C)CC[C@@]12C(=O)N(c1cccc(-c3ccc(C(=O)N(C)C)c(Cl)c3)c1)c1ccccc12 | 
14 |  |  |  | CC(C)[C@@H]1N(C(=O)OC(C)(C)C)CC[C@@]12C(=O)N(c1cccc(-c3ccc(CO)c(Cl)c3)c1)c1ccccc12 | IC50 [7]: Not Active
15 | inactive | Active | Active | CC(C)[C@@H]1N(C(=O)OC(C)(C)C)CC[C@@]12C(=O)N(c1ccc(CO)c(S(C)(=O)=O)c1)c1ccccc12 | 
